# ChEMBL document CHEMBL3994644, “Discovery of AAT-008, a novel, potent, and selective prostaglandin EP4 receptor antagonist” (Bioorg Med Chem Lett, 2017)
# How the values were obtained:
# [1] = target: T1, Prostaglandin E2 receptor EP4 subtype (Homo sapiens, UniProt P35408); test: Antagonist activity at human EP4 receptor expressed in HEK293 cells assessed as inhibition of PGE2-induced cAMP level by HTS assay; type: functional, cell-based; settings: for Kb: read-out: pA2 (converted)
# [2] = Apparent permeability from apical to basolateral side in human Caco2 cells; type: ADME, cell-based; settings: Caco-2
# Method in brief: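 Caco-2 monolayer permeability (Papp, apical to basolateral) was measured under constant pH, with the apical side at pH 6.5 and the basolateral side at pH 7.4.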
# [3] = target: T1, Prostaglandin E2 receptor EP4 subtype; test: Displacement of [3H]PGE from human EP4 receptor expressed in HEK293 cell membranes
# Method in brief: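 Membrane binding assay using [3H]PGE2 with membranes from HEK-293 cells expressing human EP4. The value is expressed as Ki.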
# [4] = target: T2, Prostaglandin E2 receptor EP1 subtype (Homo sapiens, UniProt P34995); test: Antagonist activity at human EP1 receptor
# T2 sequence (P34995 whole entry): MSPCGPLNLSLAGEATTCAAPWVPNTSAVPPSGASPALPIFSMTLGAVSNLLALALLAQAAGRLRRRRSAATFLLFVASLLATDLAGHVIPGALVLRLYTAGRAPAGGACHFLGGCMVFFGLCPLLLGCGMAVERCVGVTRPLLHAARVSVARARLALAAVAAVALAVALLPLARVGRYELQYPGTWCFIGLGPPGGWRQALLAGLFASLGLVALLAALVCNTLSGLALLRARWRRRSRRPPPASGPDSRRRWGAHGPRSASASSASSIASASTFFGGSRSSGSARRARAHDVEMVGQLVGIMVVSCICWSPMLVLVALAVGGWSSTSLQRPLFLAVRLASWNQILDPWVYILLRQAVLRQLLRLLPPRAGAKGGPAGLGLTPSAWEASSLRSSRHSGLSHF
# [5] = target: T3, Prostaglandin E2 receptor EP3 subtype (Homo sapiens, UniProt P43115); test: Antagonist activity at human EP3 receptor
# T3 sequence (P43115 whole entry): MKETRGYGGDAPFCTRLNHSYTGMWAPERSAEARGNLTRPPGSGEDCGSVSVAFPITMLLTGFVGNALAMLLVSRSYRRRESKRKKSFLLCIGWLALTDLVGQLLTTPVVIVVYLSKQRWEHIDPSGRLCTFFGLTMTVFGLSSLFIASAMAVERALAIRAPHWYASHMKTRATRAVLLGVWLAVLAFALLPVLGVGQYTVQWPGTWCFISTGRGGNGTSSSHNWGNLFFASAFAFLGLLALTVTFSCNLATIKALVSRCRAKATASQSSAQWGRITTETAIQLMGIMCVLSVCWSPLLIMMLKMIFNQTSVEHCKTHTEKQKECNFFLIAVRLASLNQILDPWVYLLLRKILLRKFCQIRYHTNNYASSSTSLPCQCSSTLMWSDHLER
# [6] = Half life in human liver microsomes; type: ADME, microsome
# [7] = target: Prostaglandin E2 receptor EP2 subtype (Homo sapiens, UniProt P43116); test: Antagonist activity at human EP2 receptor
# [8] = Solubility of the compound in pH 6.5 PBS; type: physicochemical
# Rattus norvegicus [9] = test: Analgesic activity in po dosed rat assessed as inhibition of carrageenan-induced mechanical hyperalgesia measured at 1 hr post dose; type: functional; settings: read-out: MED
# Method in brief: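 Rats dosed orally. Mechanical hyperalgesia was induced with carrageenan and assessed 1 h post dose. The value is the minimum effective dose (MED, mg/kg PO).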
# [10] = target: T4, Prostaglandin E2 receptor EP4 subtype (Rattus norvegicus, UniProt P43114); test: Antagonist activity at rat recombinant EP4 receptor assessed as inhibition of PGE2-induced cAMP level by cell based assay; type: functional; settings: read-out: pA2 (converted)
# Method in brief: (§1)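 Functional antagonism was measured as inhibition of PGE2-induced cAMP in cells transfected with rodent EP4 (mouse or rat). The value is expressed as pA2.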
# [11] = target: Prostaglandin E receptor 4 (Canis lupus familiaris, UniProt Q9TU16); test: Antagonist activity at dog recombinant EP4 receptor
# [12] = target: T4, Prostaglandin E2 receptor EP4 subtype; test: Antagonist activity at rat recombinant EP4 receptor
# Thromboxane A2 receptor = target: T5, Thromboxane A2 receptor (Homo sapiens, UniProt P21731); test: Antagonist activity at human platelet TP receptor
# T5 sequence (P21731 whole entry): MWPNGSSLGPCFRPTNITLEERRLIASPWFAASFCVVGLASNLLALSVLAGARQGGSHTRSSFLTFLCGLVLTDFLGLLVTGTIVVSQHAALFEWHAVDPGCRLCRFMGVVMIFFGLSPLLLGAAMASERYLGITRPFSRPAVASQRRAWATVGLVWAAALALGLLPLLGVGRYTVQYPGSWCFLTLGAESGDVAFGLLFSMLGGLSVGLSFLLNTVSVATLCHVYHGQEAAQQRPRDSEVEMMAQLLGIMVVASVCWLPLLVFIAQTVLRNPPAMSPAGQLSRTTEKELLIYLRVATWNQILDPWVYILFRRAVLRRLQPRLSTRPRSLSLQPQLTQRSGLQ
# Rattus norvegicus [13] = test: Analgesic activity in po dosed rat model of chronic inflammatory pain assessed as inhibition of CFA-induced weight bearing deficit; type: functional; settings: read-out: MED
# Method in brief: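 Chronic inflammatory pain was modelled in rats with CFA and read out as weight bearing deficit after oral dosing. The value is the minimum effective dose (MED, mg/kg PO).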
# Prostacyclin receptor = Prostacyclin receptor (Homo sapiens, UniProt P43119); test: Antagonist activity at human IP receptor
# [14] = target: Prostaglandin F2-alpha receptor (Homo sapiens, UniProt P43088); test: Antagonist activity at human FP receptor
# [15] = Antagonist activity at human DP receptor
# [16] = target: Prostaglandin E2 receptor EP4 subtype (Mus musculus, UniProt P32240); test: Antagonist activity at mouse recombinant EP4 receptor assessed as inhibition of PGE2-induced cAMP level by cell based assay; type: functional; settings: read-out: pA2 (converted); method in brief: as §1
# Prostaglandin E2 receptor EP4 subtype (Mus musculus, UniProt P32240), sequence (P32240 whole entry): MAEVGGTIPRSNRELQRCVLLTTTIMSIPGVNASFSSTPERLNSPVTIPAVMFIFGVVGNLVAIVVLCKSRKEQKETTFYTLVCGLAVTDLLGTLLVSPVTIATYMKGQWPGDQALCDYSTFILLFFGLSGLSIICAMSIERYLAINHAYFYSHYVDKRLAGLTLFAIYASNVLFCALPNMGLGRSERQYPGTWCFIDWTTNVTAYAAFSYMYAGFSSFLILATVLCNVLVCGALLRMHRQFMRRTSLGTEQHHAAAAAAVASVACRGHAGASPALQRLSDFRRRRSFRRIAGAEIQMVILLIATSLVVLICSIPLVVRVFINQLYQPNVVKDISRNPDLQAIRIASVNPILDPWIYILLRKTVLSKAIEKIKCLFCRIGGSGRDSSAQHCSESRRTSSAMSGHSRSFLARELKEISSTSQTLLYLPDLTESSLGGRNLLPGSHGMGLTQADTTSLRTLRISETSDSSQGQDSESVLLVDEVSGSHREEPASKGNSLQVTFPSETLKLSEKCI
# Prostaglandin E2 receptor EP2 subtype, sequence (P43116 whole entry): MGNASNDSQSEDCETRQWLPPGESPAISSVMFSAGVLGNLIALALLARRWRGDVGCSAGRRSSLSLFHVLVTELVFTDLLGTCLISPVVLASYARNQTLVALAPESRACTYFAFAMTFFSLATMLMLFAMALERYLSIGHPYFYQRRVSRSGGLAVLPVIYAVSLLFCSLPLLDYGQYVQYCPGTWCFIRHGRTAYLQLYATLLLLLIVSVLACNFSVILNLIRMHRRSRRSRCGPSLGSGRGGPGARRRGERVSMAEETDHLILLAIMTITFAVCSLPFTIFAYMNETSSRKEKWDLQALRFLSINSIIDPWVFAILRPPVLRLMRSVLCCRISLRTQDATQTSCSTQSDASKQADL
# T1 sequence (P35408 whole entry): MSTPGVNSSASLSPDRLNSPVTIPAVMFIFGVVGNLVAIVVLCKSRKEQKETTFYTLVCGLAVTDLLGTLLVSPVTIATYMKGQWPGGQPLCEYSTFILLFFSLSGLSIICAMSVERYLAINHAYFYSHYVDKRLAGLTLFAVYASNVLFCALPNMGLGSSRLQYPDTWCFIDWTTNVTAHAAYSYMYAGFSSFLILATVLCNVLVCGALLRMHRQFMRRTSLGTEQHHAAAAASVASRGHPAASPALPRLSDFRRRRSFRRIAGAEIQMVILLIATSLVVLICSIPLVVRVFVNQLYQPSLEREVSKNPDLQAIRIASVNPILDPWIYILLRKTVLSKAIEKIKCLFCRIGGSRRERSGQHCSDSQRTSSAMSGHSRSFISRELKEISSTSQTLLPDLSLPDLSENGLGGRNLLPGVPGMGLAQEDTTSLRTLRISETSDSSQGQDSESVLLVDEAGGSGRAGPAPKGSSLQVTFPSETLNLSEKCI
# T4 sequence (P43114 whole entry): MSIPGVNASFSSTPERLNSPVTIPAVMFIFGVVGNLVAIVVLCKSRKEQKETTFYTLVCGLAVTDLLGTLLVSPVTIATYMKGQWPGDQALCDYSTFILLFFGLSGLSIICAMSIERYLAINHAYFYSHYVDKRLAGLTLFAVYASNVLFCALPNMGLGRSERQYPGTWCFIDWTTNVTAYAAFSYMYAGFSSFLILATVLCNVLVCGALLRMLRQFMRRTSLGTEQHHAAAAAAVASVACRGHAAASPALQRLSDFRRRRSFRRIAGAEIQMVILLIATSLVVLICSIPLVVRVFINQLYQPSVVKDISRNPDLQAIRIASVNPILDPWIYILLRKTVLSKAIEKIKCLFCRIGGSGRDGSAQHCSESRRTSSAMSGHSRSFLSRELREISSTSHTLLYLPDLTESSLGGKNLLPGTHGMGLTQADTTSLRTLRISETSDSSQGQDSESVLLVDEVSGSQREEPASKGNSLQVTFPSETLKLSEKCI
# Prostacyclin receptor, sequence (P43119 whole entry): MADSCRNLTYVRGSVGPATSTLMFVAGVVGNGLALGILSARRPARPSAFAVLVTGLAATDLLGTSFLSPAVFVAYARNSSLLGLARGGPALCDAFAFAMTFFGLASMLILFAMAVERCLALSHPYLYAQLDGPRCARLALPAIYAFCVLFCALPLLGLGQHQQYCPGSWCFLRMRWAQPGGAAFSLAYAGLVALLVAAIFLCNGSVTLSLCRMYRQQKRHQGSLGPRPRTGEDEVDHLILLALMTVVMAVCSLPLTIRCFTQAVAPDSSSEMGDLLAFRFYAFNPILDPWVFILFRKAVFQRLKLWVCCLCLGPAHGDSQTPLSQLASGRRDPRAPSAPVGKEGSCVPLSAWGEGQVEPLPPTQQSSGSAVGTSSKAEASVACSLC
# Prostaglandin E receptor 4, sequence (Q9TU16 whole entry): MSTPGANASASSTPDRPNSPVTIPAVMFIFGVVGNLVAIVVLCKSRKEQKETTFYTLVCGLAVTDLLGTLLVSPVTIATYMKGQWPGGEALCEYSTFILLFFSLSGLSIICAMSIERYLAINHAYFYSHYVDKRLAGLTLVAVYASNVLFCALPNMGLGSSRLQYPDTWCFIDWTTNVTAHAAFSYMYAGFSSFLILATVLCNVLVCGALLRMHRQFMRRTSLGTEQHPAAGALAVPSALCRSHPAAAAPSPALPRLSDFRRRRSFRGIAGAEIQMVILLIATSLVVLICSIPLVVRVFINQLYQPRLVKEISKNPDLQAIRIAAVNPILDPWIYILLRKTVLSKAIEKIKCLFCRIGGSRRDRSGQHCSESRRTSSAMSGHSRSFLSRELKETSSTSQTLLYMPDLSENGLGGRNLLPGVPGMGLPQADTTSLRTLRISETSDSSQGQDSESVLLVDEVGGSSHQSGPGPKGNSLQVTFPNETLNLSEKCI
# Prostaglandin F2-alpha receptor, sequence (P43088 whole entry): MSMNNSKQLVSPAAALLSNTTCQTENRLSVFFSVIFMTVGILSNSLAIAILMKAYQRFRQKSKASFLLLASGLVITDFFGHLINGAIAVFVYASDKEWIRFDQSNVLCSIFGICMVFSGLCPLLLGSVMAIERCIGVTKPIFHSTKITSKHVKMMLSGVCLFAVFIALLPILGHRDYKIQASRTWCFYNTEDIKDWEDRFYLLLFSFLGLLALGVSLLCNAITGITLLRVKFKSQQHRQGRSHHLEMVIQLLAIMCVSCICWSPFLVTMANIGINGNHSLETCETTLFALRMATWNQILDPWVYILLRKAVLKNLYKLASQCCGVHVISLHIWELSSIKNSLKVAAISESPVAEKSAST
SMILES,IC50 [1] [nM],Papp A→B [2] [×10⁻⁶ cm/s],IC50 [3] [nM],further results
C[C@H](NC(=O)c1cc(Cl)cnc1Oc1cccc(C(F)(F)F)c1)c1ccc(C(=O)O)cc1,60.4,–,–,–
CC(C)(NC(=O)c1cc(F)cnc1Oc1ccc(F)cc1)c1ccc(C(=O)O)cc1,–,36.3,545,–
CCC(NC(=O)c1cc(F)cnc1Oc1ccc(F)cc1)c1ccc(C(=O)O)cc1 (racemic),–,20.1,181,–
Cc1cnc(Oc2ccc(F)cc2)c(C(=O)NCc2ccc(C(=O)O)cc2)c1,2940,–,–,–
C[C@H](NC(=O)c1cc(Cl)cnc1Oc1cccc(OC(F)(F)F)c1)c1ccc(C(=O)O)cc1,1790,–,–,–
O=C(O)c1ccc(CNC(=O)c2cc(F)cnc2Oc2ccc(F)cc2)cc1,575,25.3,104,IC50 [4]: > 20000 nM; IC50 [5]: > 20000 nM; half-life [6]: > 2 h; Ki [3]: 73 nM; IC50 [7]: > 20000 nM; solubility [8]: > 10 µM
C[C@@H](NC(=O)c1cc(Cl)cnc1Oc1ccc(F)cc1)c1ccc(C(=O)O)cc1,1210,25.3,–,–
O=C(O)c1ccc(CNC(=O)c2cc(F)ccc2Oc2ccc(F)cc2)cc1,317,36.3,124,IC50 [4]: > 20000 nM; IC50 [5]: > 20000 nM; IC50 [7]: 236 nM
C[C@H](NC(=O)c1cc(Cl)cnc1Oc1ccc(Cl)cc1)c1ccc(C(=O)O)cc1,94.3,–,–,–
C[C@H](NC(=O)c1cc(Cl)cnc1Oc1ccccc1Cl)c1ccc(C(=O)O)cc1,93.5,–,–,–
O=C(O)c1ccc(CNC(=O)c2cccc(OCc3nc4cc(F)ccc4s3)c2)cc1,370,–,–,half-life [6]: > 2 h; solubility [8]: > 10 µM
C[C@H](NC(=O)c1cc(Cl)cnc1Oc1ccc(F)cc1)c1ccc(C(=O)O)cc1,25.9,30.3,9.68,IC50 [4]: > 20000 nM; IC50 [5]: > 20000 nM; half-life [6]: > 2 h; minimal effective dose (Rattus norvegicus [9]): 10 mg/kg; Kb [1]: 2.45 nM; IC50 [7]: 4360 nM
C[C@H](NC(=O)c1cc(Cl)cnc1Oc1cncc(F)c1)c1ccc(C(=O)O)cc1,175,–,–,–
C[C@H](NC(=O)c1cc(Cl)ccc1Oc1cccc(F)c1)c1ccc(C(=O)O)cc1,30.6,41.9,8.76,IC50 [4]: > 20000 nM; IC50 [5]: > 20000 nM; half-life [6]: > 2 h; minimal effective dose (Rattus norvegicus [9]): 10 mg/kg; Kb [1]: 1.26 nM; IC50 [7]: 1620 nM
C[C@H](NC(=O)c1cc(Cl)ccc1Oc1cccc(Cl)c1)c1ccc(C(=O)O)cc1,41.1,–,–,–
CSc1cccc(Oc2ncc(Cl)cc2C(=O)N[C@@H](C)c2ccc(C(=O)O)cc2)c1,400,–,–,–

SMILES,IC50 [1] [nM],Papp A→B [2] [×10⁻⁶ cm/s],IC50 [3] [nM],further results
C[C@H](NC(=O)c1cc(Cl)cnc1Oc1ccc(F)c(F)c1)c1ccc(C(=O)O)cc1,< 50,–,–,–
C[C@H](NC(=O)c1cc(Cl)cnc1Oc1cccc(Cl)c1)c1ccc(C(=O)O)cc1,21.8,–,5.02,half-life [6]: > 2 h
COc1cccc(Oc2ncc(Cl)cc2C(=O)N[C@@H](C)c2ccc(C(=O)O)cc2)c1,340,–,–,–
O=C(NCc1ccc(C(=O)NS(=O)(=O)c2cccc(Cl)c2)cc1)c1cccc(OCc2nc3cc(F)ccc3s2)c1,302,–,–,–
C[C@H](NC(=O)c1cc(Cl)cnc1Oc1cccc(F)c1F)c1ccc(C(=O)O)cc1,< 50,–,–,–
C[C@H](NC(=O)c1cc(Cl)ccc1Oc1ccc(F)cc1)c1ccc(C(=O)O)cc1,38.2,32.4,6.59,IC50 [4]: > 20000 nM; IC50 [5]: > 20000 nM; half-life [6]: > 2 h; minimal effective dose (Rattus norvegicus [9]): 10 mg/kg; Kb [1]: 1.78 nM; IC50 [7]: 709 nM
C[C@H](NC(=O)c1cc(Cl)cnc1Oc1cncc(Cl)c1)c1ccc(C(=O)O)cc1,137,–,–,–
Cc1ccc(C(=O)NCc2ccc(C(=O)O)cc2)c(Oc2ccc(F)cc2)n1,> 5000,–,–,–
O=C(O)c1ccc(CNC(=O)c2cc(Cl)ccc2Oc2ccc(F)cc2)cc1,101,51.4,21.6,–
C[C@H](NC(=O)c1cc(Cl)cnc1Oc1cc(F)ccc1F)c1ccc(C(=O)O)cc1,< 50,–,–,–
CCc1nc2c(C)nc(C)cc2n1-c1ccc(CCNC(=O)NS(=O)(=O)c2ccc(C)cc2)cc1 [GRAPIPRANT],–,–,–,Ki [4]: > 5000 nM; Kb [10]: 6.46 nM; Ki [5]: > 5000 nM; Ki [11]: 24 nM; Ki [12]: 20 nM; Ki (Thromboxane A2 receptor): > 5000 nM; Ki [3]: 13 nM; minimal effective dose (Rattus norvegicus [9]): 30 mg/kg; Kb [1]: 4.79 nM; Ki [7]: > 5000 nM; minimal effective dose (Rattus norvegicus [13]): 20 mg/kg; Ki (Prostacyclin receptor): > 5000 nM; Ki [14]: > 5000 nM; Ki [15]: 2930 nM; Kb [16]: 7.76 nM
O=C(O)c1ccc(CNC(=O)c2cc(Cl)cnc2Oc2ccc(F)cc2)cc1,254,20.1,37.9,IC50 [4]: > 20000 nM; IC50 [5]: > 20000 nM; IC50 [7]: 1290 nM
C[C@H](NC(=O)c1cc(Cl)cnc1Oc1ccccc1F)c1ccc(C(=O)O)cc1,61.4,–,–,–
C[C@H](NC(=O)c1cc(F)cnc1Oc1ccc(F)cc1)c1ccc(C(=O)O)cc1,143,30.2,28.7,–
C[C@H](NC(=O)c1cc(Cl)cnc1Oc1cc(F)cc(F)c1)c1ccc(C(=O)O)cc1,< 50,–,–,–
